Compound activity (PubChem)
NR2E3 ag-1 = activates human photoreceptor nuclear receptor NR2E3. Q9Y5X4. GST-NR2E3/biotin-RetCOR TR-FRET, 1536-well. inhibition of corepressor binding, % at 4.78 µM. actives 0.12% (n = 320,000). AID 2300;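 active means percent inhibition above the cutoff of mean plus 3 SD of all tested compounds, set per screening campaign, cut at about 20% in these data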
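Test system – NR2E3–RetCOR corepressor complex · Quantity – NR2E3 fusion 1.35 nM · Buffer or medium – Tris pH 7.5 · Incubation – Compound–protein incubation for 5 h at 4 °C · Technique – TR-FRET, Eu(K)-anti-GST donor, streptavidin-D2 acceptor, ex 340, em 617/671 nm · Evaluation – percent inhibition of 671/617 nm emission ratio versus biotin and DMSO controls · Plate – 1536-well format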
NR1D1 modulator = Rev-erb alpha (human) modulation; actives 0.79% (n = 370,000); Rev-erbα–FITC-DNA binding, fluorescence polarization, 90 min; AID 1259318; activity, % at 10 µM;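 active means activity above about 14%, limit read from the data; passing the limit was not always enough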
Target sequence (P20393 whole entry, looked up): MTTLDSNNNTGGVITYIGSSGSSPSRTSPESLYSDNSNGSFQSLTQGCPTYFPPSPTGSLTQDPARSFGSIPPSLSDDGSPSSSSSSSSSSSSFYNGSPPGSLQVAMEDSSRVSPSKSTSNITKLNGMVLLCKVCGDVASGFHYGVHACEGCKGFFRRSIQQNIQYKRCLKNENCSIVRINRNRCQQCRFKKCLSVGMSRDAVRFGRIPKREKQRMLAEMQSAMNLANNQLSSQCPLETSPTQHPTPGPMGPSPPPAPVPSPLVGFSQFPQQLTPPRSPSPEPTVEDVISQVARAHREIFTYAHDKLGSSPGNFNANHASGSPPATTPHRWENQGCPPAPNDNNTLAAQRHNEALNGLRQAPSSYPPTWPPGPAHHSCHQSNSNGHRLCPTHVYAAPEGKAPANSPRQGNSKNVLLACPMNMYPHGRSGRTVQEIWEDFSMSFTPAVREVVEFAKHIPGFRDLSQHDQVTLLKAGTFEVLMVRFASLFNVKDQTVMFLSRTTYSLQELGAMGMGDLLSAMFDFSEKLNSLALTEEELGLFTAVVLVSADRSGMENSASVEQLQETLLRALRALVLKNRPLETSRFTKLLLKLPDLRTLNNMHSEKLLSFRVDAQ
NR2E3 ag-2 = activates human NR2E3 receptor; CHO-S Gal4-NCOR/VP16-NR2E3 two-hybrid, luciferase; AID 602229; actives 0.35% (n = 360,000); inhibition of corepressor binding, % at 3.98 µM;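 active means inhibition above the mean of all tested compounds plus 3 SD, cut at about 70% in these data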;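 further: higher means lower luciferase signal from less NR2E3 corepressor binding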
Neddylation inh = blocks human cullin neddylation; calls only at 25 µM; P61081+Q13564; TR-FRET cullin neddylation, biochemical; actives 0.58% (n = 360,000); in the data active means inhibition above about 36%
PG9 binder = binds the HIV-1 gp120 antibody PG9; TR-FRET gp120-PG9 antibody binding; inhibition, % at 6.7 µM; actives 0.43% (n = 360,000); AID 624416; in the data active means inhibition above about 8.5%
Rev-erbA confirm = confirmation of modulators of human Rev-erb alpha DNA binding; shares compounds with NR1D1 modulator; Rev-erb alpha FITC-DNA binding, fluorescence polarization, 90 min; activation, % at 25 µM; actives 61% (n = 3,000); AID 1259319;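 active means activation at or above a set limit, or at least 3 SD above the negative control mean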
RORg DNA counter = affects RORgamma DNA binding in a Rev-erb alpha counter-screen | shares compounds with NR1D1 modulator | purified RORgamma protein-FITC-DNA binding, fluorescence polarization | IC50, µM | actives 8% (n = 910) | AID 1259320;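 active means Compounds whose fitted half-maximal concentration for disrupting protein-DNA binding is below 10 micromolar; the record names Rev-erb in its text, so the target is in doubt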
Hits are given with their value; n = inactive; x = not tested or not shown. The list is not random: actives were taken first. Their share in the collection is about 2%.

SMILES | NR2E3 ag-1 | NR1D1 modulator | NR2E3 ag-2 | Neddylation inh | PG9 binder | Rev-erbA confirm | others
O=C(Nc1nnc(-c2ccc(Br)cc2)o1)c1cccc(N2C(=O)CCC2=O)c1 | n | 18.1 | n | n | n | n
CCNC(=O)NC(=O)C(C)OC(=O)c1oc2ccc(OC)cc2c1C (stereo not given) | n | 23.4 | n | n | n | n
N#Cc1ccc(Cn2ccc3ccc(-c4ccc5ccn(C(=O)C6CCCCC6)c5c4)cc32)cc1 | x | 36 | x | x | x | 18
COc1nc(-c2ccc(C)cc2)ccc1-c1noc(-c2ccco2)n1 | n | n | n | n | n | x
CC(C)CN1C(=O)[C@@]2(CC(=O)N(C)C2c2ccccc2)c2cc(-n3cc(-c4ccccc4)nn3)ccc21 (stereo not given in full) | x | n | x | x | x | x
CS(=O)(=O)c1ccc2nc(NC(=O)c3cc([N+](=O)[O-])cc([N+](=O)[O-])c3)sc2c1 | n | n | n | n | n | x
Cc1[nH]nc2nc(SCC(=O)NCCC3=CCCCC3)n(-c3ccc(Br)cc3)c(=N)c12 | n | 29 | n | n | n | 30 | RORg DNA counter=n
COc1cc(-c2nc3sc(C)c(C)c3c(=O)o2)cc(OC)c1OC | n | 31.3 | n | n | n | n
COc1ccc2oc(C(=O)Nc3nc4ccc(S(C)(=O)=O)cc4s3)c(C)c2c1 | n | 30.8 | n | n | n | n
Cn1cc(-c2cccc3[nH]cc(-c4ccccc4)c23)c2ccccc21 | x | n | x | x | x | x
COc1ccc([C@H]2C[C@H](O)[C@@H](n3cc(C4CC4)nn3)CN2C(=O)C2CCCCC2)cc1 | x | n | n | n | n | x
C=CCn1cnc2sc(C(=O)Nc3ccccc3OC)c(C)c2c1=O | n | n | n | n | n | x
O=C(c1cccc([N+](=O)[O-])c1)N1CCN(c2ccc(N3CCOCC3)nn2)CC1 | n | n | n | n | n | x
COC(=O)c1c(C)[nH]c(C(=O)/C=C/c2ccc(C)cc2)c1C | n | 26 | n | n | n | n
CCc1nc(SCC(=O)NC2CC2)c2c(C)c(C)sc2n1 | n | n | n | n | n | x
NC(=O)c1cc(S(=O)(=O)N2CCOCC2)cs1 | n | n | n | n | n | x
CCOc1ccc(-c2nnn(CC(=O)Nc3cc(OC)ccc3OC)n2)cc1OCC | n | n | n | n | n | x
Cc1ccc(-n2nnnc2SCC(=O)c2c(N)n(C3CC3)c(=O)[nH]c2=O)cc1C | n | 21 | n | n | n | 14
Cc1ccc(-n2ncc(C#N)c2N)cc1 | n | n | n | n | n | x
COc1ccc(Nc2ncnc3sccc23)cc1OC | n | n | n | n | n | x
O=C(c1ccco1)N1CCN(c2nc3ccsc3c(=O)s2)CC1 | n | n | n | n | n | x
Cc1ccc2cc(CCNC(=O)C(=O)c3c[nH]c4ccccc34)c(=O)[nH]c2c1 | n | 39.8 | n | n | n | 19.0
Brc1ccc(-c2nc3ccc(Br)cn3c2Cc2ccccc2)cc1 | x | 26 | n | n | n | 16
CCc1nc2c(OCc3ccc(F)cc3)cccn2c1N(C)C(=O)COc1ccccc1 | x | n | n | n | n | x
Cc1ccc(-c2nnn3c2nc(NC(C)C)c2ccccc23)cc1 | n | 48.0 | n | n | n | 23.9
SMILES | NR2E3 ag-1 | NR1D1 modulator | NR2E3 ag-2 | Neddylation inh | PG9 binder | Rev-erbA confirm | others
CC(C)(C)NC(=O)C(C1CC1)n1c(=O)c(-c2ccccc2)nc2ccccc21 (stereo not given) | x | n | x | x | n | x
COc1cccc(N2CCN(c3ccc4nnc(CCC(=O)Nc5cccc(C(C)=O)c5)n4n3)CC2)c1 | n | 27 | n | n | n | n
CC(C)Cc1nc2sc3c(=O)[nH]cnc3c2c2c1CCC2 | n | 38.1 | n | n | n | n
COc1ccc(OC)c(Nc2nc(C)nc3c2oc2ccccc23)c1 | n | n | n | n | n | x
CC1CCN(c2ccc3nnc(CCC(=O)Nc4ccc(F)c(F)c4)n3n2)CC1 | n | 28 | n | n | n | n
CC(=O)c1sc(NC(=O)c2oc3ccc(F)cc3c2C)nc1C | x | 53.8 | n | n | n | 45.9 | RORg DNA counter=n
O=C(COC(=O)c1sc2cc(F)ccc2c1Cl)Nc1ncc(Cl)cc1Cl | n | 64.0 | n | n | n | 36.7 | RORg DNA counter=n
Cc1cc(NC(=O)c2ccc(S(=O)(=O)N3CCOCC3)cc2)nc2c1c(=O)oc1ccccc12 | n | 36.2 | x | x | n | n
